Measured values of several laboratories.
Protocols differ between the studies behind these lines.
Target: Serine/threonine-protein kinase tousled-like 1 (TLK1, Homo sapiens, UniProt Q9UKI8)
Residues used in one study (Q9UKI8 1-766): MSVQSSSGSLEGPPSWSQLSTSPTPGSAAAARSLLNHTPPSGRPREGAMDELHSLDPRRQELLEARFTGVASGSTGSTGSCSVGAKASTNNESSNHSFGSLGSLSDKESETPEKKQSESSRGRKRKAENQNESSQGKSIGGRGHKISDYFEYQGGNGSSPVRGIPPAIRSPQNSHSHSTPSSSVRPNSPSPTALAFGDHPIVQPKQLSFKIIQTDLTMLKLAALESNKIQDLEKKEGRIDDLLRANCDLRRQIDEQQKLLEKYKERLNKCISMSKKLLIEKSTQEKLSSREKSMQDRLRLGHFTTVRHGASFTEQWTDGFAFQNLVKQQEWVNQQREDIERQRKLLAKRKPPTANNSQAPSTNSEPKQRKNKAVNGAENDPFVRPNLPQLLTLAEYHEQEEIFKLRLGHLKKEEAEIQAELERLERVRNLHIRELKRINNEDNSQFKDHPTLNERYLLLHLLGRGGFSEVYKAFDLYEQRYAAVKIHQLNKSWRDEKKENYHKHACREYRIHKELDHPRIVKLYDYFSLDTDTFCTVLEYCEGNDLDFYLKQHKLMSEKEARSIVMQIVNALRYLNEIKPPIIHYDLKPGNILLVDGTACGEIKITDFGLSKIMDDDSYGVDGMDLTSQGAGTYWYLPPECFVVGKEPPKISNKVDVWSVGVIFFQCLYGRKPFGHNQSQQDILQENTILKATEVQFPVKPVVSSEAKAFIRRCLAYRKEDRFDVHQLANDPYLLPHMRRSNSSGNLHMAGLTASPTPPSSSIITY

| effect on | technique | concentration | remaining binding | SMILES |
| --- | --- | --- | --- | --- |
| binding | competition with immobilised ligand | 1 µM | 97% | COc1cnc(Nc2cccc(S(N)(=O)=O)c2)nc1N1CCN(c2ccccc2)C(=O)C1 |
| cell-free assay | competition with immobilised ligand | 5 µM | 86% | COc1ncc2cc3ccccc3nc2c1C#N |
| binding | – | 1 µM | 79% | C[C@@H]1CCN(c2nccc(-c3cnn4ncccc34)n2)C1 |
| cell-free assay | competition with immobilised ligand | 1 µM | 98% | O=C(Nc1cccnn1)N1CC(C/C=C/c2cncc(Oc3ccc(C(F)(F)F)cn3)n2)C1 |
| binding | competition with immobilised ligand | 10 µM | 100% | c1cncc(-c2cccc(Nc3nccc(NC4CCCCC4)n3)c2)c1 |
| cell-free assay | competition with immobilised ligand | 1 µM | 87% | Cc1nccc(COC(=O)N2C[C@@H]3[C@@H](CNC(=O)c4ccc5[nH]nnc5c4)[C@@H]3C2)n1 |
| binding | – | 1 µM | 64% | N[C@H]1CCN(c2nccc(-c3cnn4ncccc34)n2)C1 |
| cell-free assay | competition with immobilised ligand | 1 µM | 100% | CCc1ccccc1C(=O)Nc1n[nH]c2c(C)c(F)c(C3C(C#N)=C(C)N(C)C(C)=C3C#N)cc12 |
| binding | – | 1 µM | 97% | CC1CCCN1c1nccc(-c2cnn3ncccc23)n1 (centres unmarked) |
| cell-free assay | competition with immobilised ligand | 0.1 µM | 100% | Cc1c[nH]c2nccc(Oc3c(F)cc(Nc4cc(Cl)nc(N)n4)cc3F)c12 |
| binding | competition with immobilised ligand | 1 µM | 12% | O=C(c1ccc(Nc2nccc(-c3cc4ccccc4s3)n2)cc1)N1CCC(N2CCCC2)CC1 |
| binding | competition with immobilised ligand | 1 µM | 87% | Nc1ncc2c(n1)-c1c([nH]c3ccc(C#CC4CC4)cc13)CCCC2 |
| binding | competition with immobilised ligand | 1 µM | 75% | O=C(NCCCN1CCOCC1)c1ccc(Nc2ncc(Cl)c(-c3ccc(Cl)s3)n2)cc1 |
| binding | – | 1 µM | 100% | COc1ccnn2ncc(-c3ccnc(N(C)C)n3)c12 |
| binding | competition with immobilised ligand | 1 µM | 87% | O=C(NCC1CCOCC1)c1n[nH]cc1NC(=O)c1c(F)cccc1F |
| binding | competition with immobilised ligand | 1 µM | 32% | O=C(c1ccc(Nc2ncc(Cl)c(-c3ccc(Cl)s3)n2)cc1)N1CCC(N2CCCC2)CC1 |
| cell-free assay | competition with immobilised ligand | 1 µM | 68% | O=C(NC[C@@H]1[C@H]2CN(C(=O)OCc3cc(C(F)(F)F)cc(C(F)(F)F)c3)C[C@@H]12)c1ccc2[nH]nnc2c1 |
| binding | – | 1 µM | 100% | CN(CCCC(F)(F)F)c1nccc(-c2cnn3ncccc23)n1 |
| cell-free assay | competition with immobilised ligand | 1 µM | 100% | CCC(=O)N[C@@H]1CC[C@H](C(=O)N(C)c2ccc(-c3nc4ccccc4o3)cc2)C1 |
| binding | – | 1 µM | 75% | Cc1cnn2ncc(-c3ccnc(N(C)C)n3)c2c1 |
